Active and inactive are the calls of the source.
Tests used:
[1] = system: Rattus norvegicus; assay: Analgesic activity in ip dosed Charles River rat by tail flick test; type: functional
How it was run: (§1)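 D'Amour-Smith rat tail-flick test. Compounds were given ip, im or po, and analgesic ED50 was derived. Doses are expressed as mg of base per kg and given as the hydrochloride or hydrobromide salt or as the free base. Some ED50s rest on two doses only.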

[2] = system: Rattus norvegicus; assay: Analgesic activity in im dosed Charles River rat by tail flick test; type: functional; how it was run: as §1
[3] = system: Rattus norvegicus; assay: Analgesic activity in po dosed Charles River rat by tail flick test; type: functional; how it was run: as §1
[4] = system: Rattus norvegicus; assay: Analgesic activity in Charles River rat at 20 mg/kg, po by tail flick test; type: functional, organism-based; set-up: dose 20 mg/kg
[5] = organism: Rattus norvegicus; assay: Ratio of morphine ED50 to compound ED50 for analgesic activity in Charles River rat by tail flick test; type: functional
[6] = system: Rattus norvegicus; assay: Ratio of morphine ED50 to compound ED50 for analgesic activity in po dosed Charles River rat by tail flick test; type: functional
[7] = Acute toxicity in po dosed rat; type: organism-based; settings: in vivo
How it was run: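 Acute toxicity in rats after oral dosing, expressed as an LD50 in mg/kg.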

[8] = system: Rhesus monkey; assay: Narcotic antagonism activity in morphine-dependent rhesus monkey assessed as precipitation of withdrawal symptoms at 1 mg/kg, im measured for 10 hrs; type: functional, organism-based; set-up: dose 1 mg/kg; settings: Macaca mulatta
[9] = system: Rhesus monkey; assay: Analgesic activity in po dosed monkey assessed as increase in shock threshold; type: functional, organism-based; settings: Macaca mulatta
[10] = system: Rhesus monkey; assay: Analgesic activity in monkey assessed as increase in shock threshold at 0.06 mg/kg, im; type: functional, organism-based; set-up: dose 0.06 mg/kg; settings: Macaca mulatta
[11] = system: Rhesus monkey; assay: Narcotic antagonism activity in morphine-dependent rhesus monkey assessed as precipitation of withdrawal symptoms at 0.5 to 1 mg/kg, im; type: functional, organism-based; settings: Macaca mulatta
[12] = Rattus norvegicus, Charles River, Tail, ip, read-out: ED50
[13] = Rattus norvegicus, Charles River, Tail, im, read-out: ED50
[14] = Rattus norvegicus, Charles River, Tail, po, read-out: ED50

C[C@@]12CCCCCC(Cc3ccc(OC(=O)C4CC4)cc31)[C@@H]2N.Cl
ED50 [1, 12]: 1.5 mg/kg | ED50 [2, 13]: 0.45 mg/kg

CC[C@@]12CCCCCC(Cc3ccc(OC)cc31)[C@@H]2N.Cl (mixture of isomers)
ED50 [1]: 3.5 mg/kg | ED50 [2]: 12 mg/kg

CC[C@@]12CCCCCC(Cc3ccc(O)cc31)[C@@H]2N (mixture of isomers)
ED50 [1]: 3.7 mg/kg | ED50 [3]: 10 mg/kg | ED50 [2]: 0.25 mg/kg

CC[C@@]12CC/C=C\CC(Cc3ccc(OC)cc31)[C@@H]2N.Cl (mixture of isomers)
ED50 [1]: 4.2 mg/kg

CC[C@@]12CC/C=C\CC(Cc3ccc(O)cc31)[C@@H]2N.Cl (mixture of isomers)
ED50 [1]: 1.75 mg/kg

COc1ccc2c(c1)[C@@]1(C)CCCCCC(C2)[C@@H]1N.Cl (mixture of isomers)
ED50 [1]: 4.88 mg/kg

Br.C[C@@]12CCCCCC(Cc3ccc(O)cc31)[C@@H]2N (mixture of isomers)
ED50 [1]: 1.11 mg/kg | ED50 [3]: 10 mg/kg | ED50 [2]: 0.45 mg/kg

CC[C@@]12CCCCCC(Cc3ccc(OC)cc31)[C@@H]2N (mixture of isomers)
Activity [4]: Active

CC[C@@]12CCCCCC(Cc3ccc(OC)cc31)[C@@H]2N.Cl (stereo in doubt; (+)-1)
ED50 [1]: 10 mg/kg | ED50 [3]: 30 mg/kg | ED50 [2]: 10 mg/kg

CC[C@@]12CCCCCC(Cc3ccc(O)cc31)[C@@H]2N (stereo in doubt; (+)-2)
ED50 [1]: 7.5 mg/kg | ED50 [3]: 80 mg/kg | ED50 [2]: 2 mg/kg

CC[C@@]12CC/C=C\CC(Cc3ccc(OC)cc31)[C@@H]2N.Cl (stereo in doubt; (+)-3)
ED50 [1, 12]: 3.75 mg/kg | ED50 [2, 13]: 12.5 mg/kg

CC[C@@]12CC/C=C\CC(Cc3ccc(O)cc31)[C@@H]2N.Cl (stereo in doubt; (+)-4)
ED50 [1]: 0.8 mg/kg | ED50 [3, 14]: 5 mg/kg | ED50 [2]: 0.195 mg/kg | Ratio ED50 [5]: <=15

COc1ccc2c(c1)[C@@]1(C)CCCCCC(C2)[C@@H]1N.Cl (stereo in doubt; (+)-5)
ED50 [1]: >25 mg/kg

Br.C[C@@]12CCCCCC(Cc3ccc(O)cc31)[C@@H]2N (stereo in doubt; (+)-6)
ED50 [1]: >100 mg/kg | ED50 [2]: 95 mg/kg

CC[C@@]12CCCCCC(Cc3ccc(OC)cc31)[C@@H]2N.Cl (stereo in doubt; (-)-1)
ED50 [1]: 3.3 mg/kg | ED50 [3]: 7.5 mg/kg | ED50 [2]: 3.5 mg/kg

CC[C@@]12CCCCCC(Cc3ccc(O)cc31)[C@@H]2N (stereo in doubt; (-)-2)
ED50 [1]: 0.5 mg/kg | ED50 [3]: 3.5 mg/kg | ED50 [2]: 0.1 mg/kg | Ratio ED50 [5]: <=15

CC[C@@]12CC/C=C\CC(Cc3ccc(OC)cc31)[C@@H]2N.Cl (stereo in doubt; (-)-3)
ED50 [1]: >6.25 mg/kg

CC[C@@]12CC/C=C\CC(Cc3ccc(O)cc31)[C@@H]2N.Cl (stereo in doubt; (-)-4)
ED50 [1]: 9 mg/kg | ED50 [2]: 4 mg/kg

COc1ccc2c(c1)[C@@]1(C)CCCCCC(C2)[C@@H]1N.Cl (stereo in doubt; (-)-5)
ED50 [1]: 2 mg/kg | ED50 [3, 14]: 3.5 mg/kg | ED50 [2, 13]: 4.5 mg/kg

Br.C[C@@]12CCCCCC(Cc3ccc(O)cc31)[C@@H]2N (stereo in doubt; (-)-6)
Ratio ED50 [6]: 8 | LD50 [7]: 200 mg/kg | ED50 [1]: 0.53 mg/kg | ED50 [3]: 2.05 mg/kg | ED50 [2]: 0.12 mg/kg | Ratio ED50 [5]: <=15

C[C@@]12CCCCCC(Cc3ccc(O)cc31)[C@@H]2N (stereo in doubt; (-)-6)
Activity [8]: Active | Activity [9]: Dose-dependent effect | Activity [10]: Active | Activity [11]: Active

CN1CC[C@]23c4c5ccc(O)c4O[C@H]2[C@@H](O)C=C[C@H]3[C@H]1C5 [MORPHINE]
ED50 [1, 12]: 4.43 mg/kg | ED50 [3, 14]: 15.9 mg/kg | ED50 [2, 13]: 1.57 mg/kg

Source: ChEMBL document CHEMBL3271953, “Bridged aminotetralins. 4. Resolution of potent analgesics of the bridged aminotetralin type” (J Med Chem, 1976)
